{"data": "Experimental data gathered from unrelated publications", "read-out": "cell growth or viability"}
{"SMILES": "O=C1C(O)=C([C@H]2CC[C@H](c3ccc(Cl)cc3)CC2)C(=O)c2ccccc21", "cell line": "SH-SY5Y", "test": "resazurin", "endpoint": "IC50", "value": "> 50000 nM"}
{"SMILES": "C#Cc1nc(C2=C(C)C(O)CC2)cs1 (stereo not drawn)", "cell line": "HT-1080", "endpoint": "CC50", "value": "960 nM"}
{"SMILES": "Nc1ccc(/C=C/C(=O)N2CCc3c(oc4c(-c5ccc(F)cc5)cc(-c5ccc(C(=O)N6CCOCC6)nn5)cc34)C2)cn1", "cell line": "Pan02", "test": "CCK-8", "setting": "72 h", "endpoint": "IC50", "value": "570 nM"}
{"SMILES": "COc1cc2c3c(n(CCCn4ccnc4)c(=O)c2cc1OC)-c1nc2c(cc1C3=O)OCO2", "cell line": "SK-N-MC", "test": "MTS", "setting": "72 h", "endpoint": "IC50", "value": "170 nM"}
{"SMILES": "Nc1ccc(/C=C/C(=O)NCc2cc3cc(-c4ccc(C(=O)N5CCC(F)(F)CC5)cc4)cc(-c4ccc(F)cc4)c3o2)cn1", "cell line": "Pan02", "test": "CCK-8", "setting": "72 h", "endpoint": "IC50", "value": "1640 nM"}
{"SMILES": "COc1cc2c3c(n(CCCN4CCOCC4)c(=O)c2cc1OC)-c1nc2c(cc1C3=O)OCO2", "cell line": "SK-N-MC", "test": "MTS", "setting": "72 h", "endpoint": "IC50", "value": "698 nM"}
{"SMILES": "CC(C)(C)c1cnc(CSc2cnc(NC(=O)C3CCN(CCCCCCCCSc4cccc5c4CN(C4CCC(=O)NC4=O)C5=O)CC3)s2)o1 (stereo not drawn)", "cell line": "HuT78", "test": "trypan blue", "setting": "1 µM, 48 h", "endpoint": "viability", "value": "10.5%"}
{"SMILES": "CCN(CC)CCCC(C)Nc1ccnc2cc(Cl)ccc12 (stereo not drawn)", "cell line": "SH-SY5Y", "test": "resazurin", "endpoint": "IC50", "value": "44000 nM"}
{"SMILES": "C=CC(=O)NC1CCN(c2ncc3ncnc(Nc4ccc(Oc5ccc6c(c5)ncn6C)c(C)c4)c3n2)CC1", "cell line": "SNU668", "endpoint": "EC50", "value": "34.9 nM"}
{"SMILES": "[H]/N=C(\\N/C(=N/[H])Nc1ccc(Cl)cc1)NC(C)C", "cell line": "SH-SY5Y", "test": "resazurin", "endpoint": "IC50", "value": "> 50000 nM"}
{"SMILES": "CC1(C)CCC(CN2CCN(c3ccc(C(=O)NS(=O)(=O)c4ccc(NCC5CCOCC5)c([N+](=O)[O-])c4)c(Oc4cnc5[nH]ccc5c4)c3)CC2)=C(c2ccc(Cl)cc2)C1", "cell line": "MM.1R", "test": "ATP luminescence", "setting": "48 h", "endpoint": "IC50", "value": "7460 nM"}
{"SMILES": "CCN(CCO)CCCC(C)Nc1ccnc2cc(Cl)ccc12 (stereo not drawn)", "cell line": "SH-SY5Y", "test": "resazurin", "endpoint": "IC50", "value": "> 50000 nM"}
{"SMILES": "C=C(F)C(=O)N1CCN(c2nc(OC[C@@H]3CCCN3C)nc3c2CCN(c2cccc4cccc(Cl)c24)C3)C[C@@H]1CC#N", "cell line": "Lu-99", "test": "ATP luminescence", "setting": "3D culture", "endpoint": "IC50", "value": "21.3 nM"}
{"SMILES": "CC(C)(C)c1cnc(CSc2cnc(NC(=O)C3CCN(CCCCCSc4cccc5c4CN(C4CCC(=O)NC4=O)C5=O)CC3)s2)o1 (stereo not drawn)", "cell line": "HuT78", "test": "trypan blue", "setting": "0.5 µM, 48 h", "endpoint": "viability", "value": "13.4%"}
{"SMILES": "COc1cc2c3c(n(CCCNCCO)c(=O)c2cc1OC)-c1nc2c(cc1C3=O)OCO2", "cell line": "SK-N-MC", "test": "MTS", "setting": "72 h", "endpoint": "IC50", "value": "173 nM"}
